The results in this text go back to PubChem BioAssay.

The nature of assay [1]: inhibitors of TNFa-induced NFkB p65 translocation, primary screen, imaging, HUVEC, MLSMR starter and 10KST1 sets (AID 438;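 active means inhibition above 20% together with a positive visual image hit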;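 further: compound added about 3h40 before a 20 min TNFalpha stimulation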;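 on inhibition: signal is the nuclear over cytoplasmic p65 intensity ratio per well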). Conditions: HUVEC TNFa-induced p65 nuclear translocation; cell count: measured here: nuclei count (cytotoxicity indicator), at 2.08 µM; inhibition: at 2 µM, stronger effect = higher value, 0% TNFa-plus-vehicle, 100% no-TNFa wells.
Assay [2] is described as follows: inhibitors of mutant huntingtin aggregation, primary screen, imaging, exon1htt(103Q)mCFP cells, high-content imaging (AID 483;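 active means visual image review flags a hit and inhibition of aggregation exceeds 20%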;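 further: compound exposure lasted 3 days before fixation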;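 on nuclei count: percent of the per-plate median nuclei count of sample wells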). The following applies: exon1htt(103Q)mCFP cell line, aggregate imaging, at 2 µM; inhibition of aggregation: stronger effect = higher value; nuclei count: measured here: cell count, toxicity.
A short description of assay [3]: inhibitors of E-selectin induction by TNFa, primary screen, imaging, HUVEC, immunofluorescence, MLSMR starter and 10KST1 sets (AID 487;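 active means visually confirmed hit in the image check and inhibition above 20%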;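 on inhibition: signal is fraction of cell area covered by stained E-selectin grains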;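 on nuclei count: 100% = median nuclei count of all wells on the same plate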). Conditions: HUVEC TNFalpha-induced E-selectin immunofluorescence imaging, at 2 µM; inhibition: stronger effect = higher value; nuclei count: measured here: cell number, toxicity.
For assay [4], the target named is Voltage-gated potassium channel subunit beta-2 (Rattus norvegicus) (UniProt P62483). In words: KvBeta enzyme negative modulators, primary screen, biochemical, NADPH fluorescence (AID 622;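 active means fluorescence slope higher than the sample average by over 3 SD, cut at about -0.22 in these data, passing the limit was not always enough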;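 further: slope of raw intensity against log time taken from 70 to 1610 s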). The following applies: recombinant KvBeta, 4-cyanobenzaldehyde reduction, at 10 µM, stronger effect = higher value.
Sequence of Voltage-gated potassium channel subunit beta-2 (Rattus norvegicus) (P62483 whole entry, looked up): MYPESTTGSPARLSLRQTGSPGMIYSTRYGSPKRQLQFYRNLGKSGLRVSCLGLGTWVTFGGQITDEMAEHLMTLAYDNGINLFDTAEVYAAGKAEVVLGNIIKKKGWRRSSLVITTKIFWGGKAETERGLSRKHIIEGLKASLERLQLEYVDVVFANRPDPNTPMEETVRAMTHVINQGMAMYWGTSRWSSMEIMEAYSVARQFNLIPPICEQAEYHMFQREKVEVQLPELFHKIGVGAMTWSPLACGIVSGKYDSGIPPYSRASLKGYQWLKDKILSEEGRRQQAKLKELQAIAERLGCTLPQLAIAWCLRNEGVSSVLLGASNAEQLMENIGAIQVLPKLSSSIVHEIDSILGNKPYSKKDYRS
The target is the same in assay [5]. In words: KvBeta positive modulators, primary screen, biochemical, NADPH fluorescence (AID 623;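 active means NADPH fluorescence slope more negative than the mean of all samples by about 3 SD, 99.7% confidence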;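 further: fluorescence intensity change per second fitted from 20 to 320 s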). Conditions: Recombinant KvBeta, NADPH fluorescence decrease slope, 10 min; at 10 µM; stronger effect = lower value.
The target in assay [6] is Muscarinic acetylcholine receptor M4 (Homo sapiens) (UniProt P08173). In words: compounds altering M4/GIRK thallium flux, either direction, primary screen, M4 allosteric agonist project, cell-based, HEK293 M4/GIRK, BTC-AM (AID 625;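 active means fluorescence slope after compound addition differing from the mean of all tested samples at 99.7% confidence, mostly higher but some lower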;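 further: thallium influx through GIRK channels coupled to M4 in HEK293 cells with BTC-AM dye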). The following applies: at 10 µM, actives lie on both sides. In a few lines: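 assay system = HEK293 cells with M4 receptor and GIRK channels | medium = pH 7.3 thallium assay buffer | doses = 10 µM final, single point | timing = cells overnight at 37 °C, BTC-AM loading 1 h, reads 2 min total | signal = BTC-AM fluorescence, 1 Hz kinetic reads | read-out = post-addition slope, 15–24 s, of baseline-normalized fluorescence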
Sequence of Muscarinic acetylcholine receptor M4 (Homo sapiens) (P08173 whole entry, looked up): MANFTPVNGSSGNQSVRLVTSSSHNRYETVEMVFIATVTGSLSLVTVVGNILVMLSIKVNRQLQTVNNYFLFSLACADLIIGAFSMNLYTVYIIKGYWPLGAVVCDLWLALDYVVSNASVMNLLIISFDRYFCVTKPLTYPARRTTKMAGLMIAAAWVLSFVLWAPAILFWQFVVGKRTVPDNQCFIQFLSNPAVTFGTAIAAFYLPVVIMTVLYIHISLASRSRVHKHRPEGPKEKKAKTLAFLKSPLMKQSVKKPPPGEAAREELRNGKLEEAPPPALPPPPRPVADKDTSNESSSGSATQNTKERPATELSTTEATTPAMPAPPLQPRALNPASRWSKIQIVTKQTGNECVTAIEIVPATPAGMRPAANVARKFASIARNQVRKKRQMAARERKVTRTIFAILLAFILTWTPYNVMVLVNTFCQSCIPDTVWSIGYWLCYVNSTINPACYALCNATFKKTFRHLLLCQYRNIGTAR

The nature of assay [7]: inhibitors of Sendai virus-induced IRF3 signaling, primary screen, TLR/RLR signaling modifier project, cell-based, Sendai virus stimulus, luciferase, 10K MLSCN set (AID 602276;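 active means inhibition at or above 50% at 10 µM; inactive means inhibition below 50%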;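 further: firefly luciferase from ISG56 promoter only with Renilla not read in this screen; 0% = Sendai virus plus DMSO and 100% = medium plus DMSO without virus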). Conditions: HEK293 RL24 IRF3 luciferase reporter, at 10 µM, stronger effect = higher value. For orientation: A reporter such as luciferase makes a cellular process visible.
Assay [8] is described as follows: inhibitors of poly I:C-induced TLR3 signaling, primary screen, cell-based, poly I:C stimulus, luciferase, 10K MLSCN set (AID 602277). The following applies: HEK293-TLR3 RL24 IRF3 luciferase reporter, at 10 µM, stronger effect = higher value.

Structures are written as SMILES. Activity calls are given as the source filed them.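 How the source made its calls, unless noted: active means inhibition of the reporter signal at or above 50%; inactive means inhibition below 50%.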

The inhibition is the change of the read-out against control, counted positive when it falls. Turning to `Clc1ccc(SCCCCn2ccnc2)cc1`, the cell count in assay [1] came out at 289. The inhibition in assay [1] was -10.4% (inactive); in assay [3], -114% (inactive); in assay [7] it was -17.8% (inactive); in assay [8], -10.6% (inactive). Also, the inhibition of aggregation in assay [2] is 0.8% (inactive). The nuclei count in assay [2] was 101%; in assay [3] it was 115%. Moreover, the fluorescence slope is -0.306 (inactive) in assay [4] and 0.00775 (inactive) in assay [6]. Also, the NADPH fluorescence slope in assay [5] was -1.2e-05 (inactive).
For `CN(C)S(=O)(=O)c1ccc(C(=O)Nc2ccccc2C(=O)O)cc1`, in assay [1], the cell count worked out at 487. The inhibition in assay [1] is -8.9% (inactive); in assay [3], -1.2% (inactive); in assay [7] it was 2.15% (inactive); in assay [8], 46.7% (inactive). In assay [2], the inhibition of aggregation was 13.1% (inactive). Also, the nuclei count in assay [2] is 83%; in assay [3], 78%. In addition, the fluorescence slope is -0.52 (inactive) in assay [4] and 0.00545 (inactive) in assay [6]. The NADPH fluorescence slope in assay [5] is -3.3e-05 (inactive).
On to `O=C(Nc1cccc(F)c1)N1CC=C(n2c(=O)[nH]c3ccccc32)CC1`, for which the cell count in assay [1] turned out to be 312. The inhibition in assay [1] was 5.7% (inactive); in assay [3], -37.9% (inactive); in assay [7] it was 15% (inactive); in assay [8] it was 15.5% (inactive). Moreover, the inhibition of aggregation in assay [2] was 4.5% (inactive). The nuclei count in assay [2] stood at 107%; in assay [3] it was 83.5%. Moreover, the fluorescence slope in assay [4] was -0.453 (inactive); in assay [6] it was 0.00517 (inactive). Besides, in assay [5], the NADPH fluorescence slope was -0.000227 (inactive).
`CCOC(=O)Nc1cc(OCC)c(NC(=O)C2CC2)cc1OCC`: in assay [1], the cell count was 589. Moreover, the inhibition is -12.9% (inactive) in assay [1], -52.7% (inactive) in assay [3], 3.59% (inactive) in assay [7] and 11.8% (inactive) in assay [8]. For the same compound, the inhibition of aggregation in assay [2] was -15% (inactive). In addition, the nuclei count is 117% in assay [2] and 119% in assay [3]. In addition, the fluorescence slope in assay [4] was -0.439 (inactive); in assay [6], 0.00711 (inactive). The NADPH fluorescence slope in assay [5] was -4.7e-05 (inactive).
In the case of `Cc1ccc(-c2csc3nnc(SCC(=O)NCc4ccco4)n23)cc1`, in assay [1], the cell count stood at 656. For the same compound, the inhibition in assay [1] is 5.2% (inactive); in assay [3], -76.9% (inactive); in assay [7], 17.2% (inactive); in assay [8] it was 19.3% (inactive). Also, the inhibition of aggregation in assay [2] was -2.5% (inactive). For the same compound, the nuclei count in assay [2] was 101%; in assay [3], 94.1%. The fluorescence slope was -0.556 (inactive) in assay [4] and 0.00536 (inactive) in assay [6]. Further, the NADPH fluorescence slope in assay [5] was -2.1e-05 (inactive).
Turning to `Nc1c(Sc2ccccc2)c(=O)[nH]c(=O)n1Cc1ccccc1`, the cell count in assay [1] worked out at 254. Also, the inhibition in assay [1] was 7.4% (inactive); in assay [3], -3.2% (inactive); in assay [7], -0.235% (inactive); in assay [8], -2.56% (inactive). Also, the inhibition of aggregation in assay [2] is -8.5% (inactive). In addition, the figures for the nuclei count in assay [2] and in assay [3] were 92.6% and 78.6%, respectively. For the same compound, the fluorescence slope was -0.249 (inactive) in assay [4] and 0.00651 (inactive) in assay [6]. In assay [5], the NADPH fluorescence slope is -4.4e-06 (inactive).
For `N#CCCn1cnc2ccccc21`, in assay [1], the cell count was 332. Also, the inhibition was 5.6% (inactive) in assay [1], 63.2% (active) in assay [3], -0.285% (inactive) in assay [7] and 3.23% (inactive) in assay [8]. Besides, the inhibition of aggregation in assay [2] is 22.8% (inactive). Also, the nuclei count in assay [2] came to 99.2%; in assay [3], 132%. In addition, the results for the fluorescence slope in assay [4] and in assay [6] were -0.564 (inactive) and 0.0098 (inactive), respectively. In addition, in assay [5], the NADPH fluorescence slope was -2.5e-05 (inactive).
For `CSc1nc(NC(C)(C)C)nc(Oc2ccc(=O)[nH]n2)n1`, the cell count in assay [1] was determined as 356. In addition, the inhibition in assay [1] was -6.2% (inactive); in assay [3], -29.6% (inactive); in assay [7] it was 12.8% (inactive); in assay [8], 11.8% (inactive). Also, the inhibition of aggregation in assay [2] is 10.5% (inactive). Further, the nuclei count was found to be 86.5% in assay [2] and 107% in assay [3]. The fluorescence slope in assay [4] is -0.594 (inactive); in assay [6], 0.0039 (inactive). Besides, the NADPH fluorescence slope in assay [5] was 1.9e-06 (inactive).
Turning to `COc1ccc(/C(O)=C2/C(=O)C(=O)N(CC3CCCO3)C2c2cccc(OC)c2)cc1` (stereo not given), the cell count in assay [1] was 717. In addition, the inhibition was 3.9% (inactive) in assay [1], 36.2% (inactive) in assay [3], 14.7% (inactive) in assay [7] and 21.1% (inactive) in assay [8]. Besides, in assay [2], the inhibition of aggregation is -15.3% (inactive). Also, the nuclei count came out at 118% in assay [2] and 97.6% in assay [3]. The fluorescence slope in assay [4] was -0.429 (inactive); in assay [6], 0.00604 (inactive). For the same compound, in assay [5], the NADPH fluorescence slope was -3.2e-05 (inactive).
In the case of `CS(=O)(=O)Nc1ccc(C(=O)NCc2ccc3c(c2)OCO3)cc1`, the cell count in assay [1] amounted to 409. In addition, the inhibition in assay [1] was -5.7% (inactive); in assay [3] it was -42.6% (inactive); in assay [7] it was 9.26% (inactive); in assay [8], 4.21% (inactive). In addition, the inhibition of aggregation in assay [2] was 16.6% (inactive). Also, the nuclei count was 66.5% in assay [2] and 108% in assay [3]. In addition, the fluorescence slope in assay [4] is -0.472 (inactive); in assay [6], 0.00561 (inactive). The NADPH fluorescence slope in assay [5] is -1.7e-05 (inactive).
